Measurements from ChEMBL document CHEMBL2146382, “Cytotoxic and antineoplastic activity of timosaponin A-III for human colon cancer cells” (J Nat Prod, 2011).
Active and inactive are the calls of the source. The calls are words filed in the database; no cut-off is given here.

Tests used:
[1] = tested on: HCT-15; experiment: Induction of apoptosis in human HCT15 cells assessed as DNA fragmentation at 5 to 20 uM after 24 hrs by agarose-gel electrophoresis; type: functional, cell-based
In short: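 HCT-15 cells seeded 1 × 10^6 per 100 mm dish, after 24 h given fresh medium with compound (0–20 μM) for 24 h; lysed in 50 mM Tris-HCl pH 7.5/20 mM EDTA/1% NP-40, RNase A then proteinase K digestion, ethanol/ammonium acetate precipitation; 4 μg DNA on 2% agarose, SYBR Gold stain.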

[2] = tested on: HCT-15; experiment: Antineoplastic activity against human HCT15 cells xenografted nude in BALB/c mouse assessed as inhibition of rate of tumor size at 2 mg/kg, ip 3 times a week for 4 weeks relative to control; type: functional; settings: HCT-15, ip, 672 h, route intraperitoneal
In short: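 HCT-15 cells (2 × 10^6 in 200 μL medium) implanted subcutaneously in flanks of BALB/c-nu (nu/nu) mice; dosing began at ca. 80 mm3 tumours; groups of five, randomized. 2 or 5 mg/kg given ip three times weekly in ethanol–cremophor–H2O (0.5:0.5:99), vehicle controls; caliper volume (3.14·L·W·H/6) three times weekly for 30 days; Ki-67 immunohistochemistry on tumour sections (1:250, 4 °C overnight, DAB, hematoxylin counterstain).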

[3] = tested on: HCT-15; experiment: Cell cycle arrest at G0/G1 phase in human HCT15 cells assessed as decrease in CDK4 expression at 5 to 20 uM after 12 to 24 hrs by Western blot analysis; type: functional, cell-based
In short: (§1)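 HCT-15 cells in RPMI/10% FBS exposed to test compound at various concentrations; lysates quantified by BCA, 30–50 μg protein run on 10% SDS-PAGE, transferred to PVDF, blocked 1 h in 5% milk/PBST, primary antibodies overnight at 4 °C, HRP anti-mouse IgG 1:1500 for 3 h at room temperature, ECL detection.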

[4] = tested on: HCT-15; experiment: Cell cycle arrest at G2/M phase in human HCT15 cells assessed as cyclin A down regulation at 5 to 20 uM after 12 to 24 hrs by Western blot analysis; type: functional, cell-based; in short: as §1
[5] = tested on: HCT-15; experiment: Cell cycle arrest at G2/M phase in human HCT15 cells assessed as cyclin B1 down regulation at 5 to 20 uM after 12 to 24 hrs by Western blot analysis; type: functional, cell-based; in short: as §1
[6] = tested on: HCT-15; experiment: Cell cycle arrest at […] phase in human HCT15 cells assessed as CDK4 down regulation at 5 to 20 uM after 12 to 24 hrs by Western blot analysis; type: functional, cell-based; in short: as §1
[7] = tested on: HCT-15; experiment: Induction of apoptosis in human HCT15 cells assessed as suppression of procaspase-8 expression at 5 to 20 uM after 12 to 24 hrs by Western blot analysis; type: functional, cell-based
In short: (§2)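 HCT-15 cells (RPMI, 10% heat-inactivated FBS, antibiotics-antimycotics, 37 C, 5% CO2) exposed to compound. Cells lysed, protein measured by BCA, 30-50 μg per lane resolved on 10% SDS-PAGE and electroblotted to PVDF. Membranes blocked 1 h in 5% nonfat milk/PBST, probed with primary antibodies overnight at 4 C, then HRP anti-mouse IgG 1:1500 for 3 h at room temperature. Detection by ECL; β-actin antibody available.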

[8] = tested on: HCT-15; experiment: Induction of apoptosis in human HCT15 cells assessed as suppression of procaspase-3 expression at 5 to 20 uM after 12 to 24 hrs by Western blot analysis; type: functional, cell-based; in short: as §2
[9] = tested on: HCT-15; experiment: Induction of apoptosis in human HCT15 cells assessed as increase in caspase-9 expression at 5 to 20 uM by Western blot analysis; type: functional, cell-based; in short: as §2
[10] = tested on: HCT-15; experiment: Induction of apoptosis in human HCT15 cells assessed as increase in caspase-9 expression after 12 to 24 hrs by Western blot analysis; type: functional, cell-based; in short: as §2
[11] = tested on: SW-620; experiment: Growth inhibition of human SW620 cells; type: functional, cell-based
In short: (§3)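 SRB assay: cells at 5 × 10^4 cells/mL were exposed to a concentration series for 3 days, fixed with 10% TCA and stained with sulforhodamine B. Survival was expressed as % of solvent-treated control and IC50 taken by nonlinear regression of % survival versus concentration. Media held 10% heat-inactivated FBS plus antibiotics: RPMI (HCT-15, HCT 116, HT-29), RPMI with 25 mM HEPES (SW480, SW620), DMEM (MRC-5, Hs68). Cultures were kept at 37 C, 5% CO2.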

[12] = tested on: Hs68; experiment: Growth inhibition of human HS68 cells; type: cell-based; in short: as §3
[13] = tested on: HCT-15; experiment: Cell cycle arrest in human HCT15 cells assessed as increase in cyclin D1 expression up to 10 uM after 12 to 24 hrs by Western blot analysis; type: functional, cell-based; in short: as §1
[14] = tested on: HT-29; experiment: Growth inhibition of human HT-29 cells; type: functional, cell-based; in short: as §3
[15] = tested on: HCT-15; experiment: Cell cycle arrest in human HCT15 cells up to 10 uM after 12 hrs by propidium-iodide staining by flow-cytometry; type: functional, cell-based
[16] = tested on: HCT-15; experiment: Cytotoxicity against human HCT15 cells assessed as dead cells up to 20 uM after 12 to 24 hrs by phase contrast microscopy; type: functional, cell-based
In short: (§4)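 HCT-15 cells treated with 0–20 μM for 12 and 24 h, vehicle-treated controls; morphology examined and photographed under phase-contrast microscope.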

[17] = tested on: HCT-15; experiment: Cytotoxicity against human HCT15 cells assessed as morphological changes with distinct rounded shapes and detachment at 5 to 20 uM by phase-contrast microscopy; type: functional, cell-based; settings: TDE = time-dependent effect; in short: as §4
[18] = tested on: HCT-15; experiment: Cytotoxicity against human HCT15 cells assessed as morphological changes with distinct rounded shapes and detachment after 12 to 24 hrs by phase-contrast microscopy; type: functional, cell-based; in short: as §4
[19] = tested on: HCT-15; experiment: Cell cycle arrest in human HCT15 cells assessed as accumulation at sub-G1 phase at 5 uM after 12 hrs using propidium-iodide staining by flow-cytometry (reference value: 5.2 %); type: functional
[20] = tested on: HCT-15; experiment: Cell cycle arrest in human HCT15 cells assessed as accumulation at sub-G1 phase at 10 uM after 12 hrs using propidium-iodide staining by flow-cytometry (reference value: 5.2 %); type: functional
[21] = tested on: HCT-15; experiment: Cell cycle arrest in human HCT15 cells assessed as accumulation at sub-G1 phase at 20 uM after 12 hrs using propidium-iodide staining by flow-cytometry (reference value: 5.2 %); type: functional
[22] = tested on: HCT-15; experiment: Cell cycle arrest in human HCT15 cells assessed as accumulation at S phase at 20 uM after 12 hrs using propidium-iodide staining by flow-cytometry (reference value: 34.7 %); type: functional
[23] = tested on: HCT-15; experiment: Cell cycle arrest in human HCT15 cells assessed as accumulation at G0/G1 phase at 5 uM after 24 hrs using propidium-iodide staining by flow-cytometry (reference value: 37.0 %); type: functional
[24] = tested on: HCT-15; experiment: Cell cycle arrest in human HCT15 cells assessed as accumulation at G2/M phase at 5 uM after 24 hrs using propidium-iodide staining by flow-cytometry (reference value: 22.4 %); type: functional
[25] = tested on: HCT-15; experiment: Cell cycle arrest in human HCT15 cells assessed as accumulation at G2/M phase at 10 uM after 24 hrs using propidium-iodide staining by flow-cytometry (reference value: 22.4 %); type: functional
[26] = tested on: HCT-15; experiment: Growth inhibition of human HCT15 cells; type: functional, cell-based; in short: as §3
[27] = tested on: HCT-15; experiment: Cell cycle arrest in human HCT15 cells assessed as change in PCNA level at 5 to 20 uM after 12 to 24 hrs by Western blot analysis

**Q.** C[C@H]1CC[C@@]2(OC1)O[C@H]1C[C@H]3[C@@H]4CC[C@@H]5C[C@@H](O[C@@H]6O[C@H](CO)[C@H](O)[C@H](O)[C@H]6O[C@@H]6O[C@H](CO)[C@@H](O)[C@H](O)[C@H]6O)CC[C@]5(C)[C@H]4CC[C@]3(C)[C@H]1[C@@H]2C [TIMOSAPONIN AIII] was tested. Which Activity [1] did it give?
**A.** Active

**Q.** What about the inhibition in vivo at 2 mg/kg [2] of the same molecule?
**A.** 8.3%

**Q.** What about the Activity [3] of the same molecule?
**A.** Active

**Q.** What about the Activity [4] of the same molecule?
**A.** Active

**Q.** And the Activity [5]?
**A.** Active

**Q.** What about the Activity [6] of the same molecule?
**A.** Active

**Q.** And the Activity [7]?
**A.** Active

**Q.** What about the Activity [8] of the same molecule?
**A.** Active

**Q.** And the Activity [9]?
**A.** Active

**Q.** What about the Activity [10] of the same molecule?
**A.** Active

**Q.** And the IC50 [11]?
**A.** 11.1 µM

**Q.** And the IC50 [12]?
**A.** > 50 µM

**Q.** And the Activity [13]?
**A.** Active

**Q.** What about the IC50 [14] of the same molecule?
**A.** 10.3 µM

**Q.** What about the Activity [15] of the same molecule?
**A.** Active

**Q.** And the Activity [16]?
**A.** Active

**Q.** What about the Activity [17] of the same molecule?
**A.** tde

**Q.** What about the Activity [18] of the same molecule?
**A.** Dose-dependent effect

**Q.** And the Activity [19]?
**A.** 4.8%

**Q.** And the Activity [20]?
**A.** 14.2%

**Q.** What about the Activity [21] of the same molecule?
**A.** 41.8%

**Q.** What about the Activity [22] of the same molecule?
**A.** 4.2%

**Q.** And the Activity [23]?
**A.** 36.4%

**Q.** And the Activity [24]?
**A.** 19.4%

**Q.** What about the Activity [25] of the same molecule?
**A.** 30.4%

**Q.** What about the IC50 [26] of the same molecule?
**A.** 6.1 µM

**Q.** What about the Activity [27] of the same molecule?
**A.** inactive
